Experimental data from article PMC5650512 (Cell chemical biology, 2017).

Columns and labels:
AMPKα (p-Thr172) [1] = assay: AMPKα Thr172 phosphorylation western blot, MCF-7; format: cell-based
MCF-7 cells [2] = assay: Mitochondrial membrane potential ΔΨm; format: cell-based
How it was run: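 JC-1 arm: MCF-7 cells exposed to test compound (20 µM, 4 h), with or without pre-treatment with (±)-14,15-EET (1 µM). Red/green ratio quantified as mean ± S.D. (n=4). TMRE arm: 20,000 cells/well grown overnight, TMRE 500 nM for 30 min at 37 °C, two washes in PBS/0.2% BSA, read Ex 530/Em 590 nm. FCCP (10 µM, 30 min) background subtracted.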

MDA-MB-231 cells = assay: Mitochondrial membrane potential ΔΨm; format: cell-based
AMPKα (p-Thr172) [3] = assay: AMPKα phosphorylation western blot, MDA-MB-231; format: cell-based; conditions: 1 µM; 24 hours
MCF-7 cells [4] = assay: OCR and ECAR, XF Extracellular Flux Analyzer, MCF-7; format: cell-based
[5] = test system: AMPKα in MDA-MB-231 tumors; assay: Signaling proteins in MDA-MB-231 xenograft tumors; parameters: species or system mice; conditions: in vivo
[6] = test system: mTOR, PKC-ζ/λ, AMPKα in MCF-7 tumors; assay: Signaling proteins in MCF-7 xenograft tumors; format: in vivo, mice
[7] = Plasma concentration after ip dosing; format: in vivo, mice; conditions: female, athymic nude (Foxn1nu/Foxn1nu), mouse, 4 mg/kg/day
[8] = test system: STAT3-Tyr705, p70 S6 Kinase-Thr389, mTOR-Ser2448, ERK1/2 phosphorylation; assay: Western blot time course of signaling proteins, MCF-7; format: cell-based; conditions: 20 µM
[9] = test system: MDA-MB-435/LCC6 cell line; assay: MDA-MB-435/LCC6 cell growth; format: cell-based; conditions: data not shown
[10] = test system: MCF-7 mammary fat pad xenograft; assay: MCF-7 orthotopic mammary fat pad xenograft
MCF-7 cell line = assay: MCF-7 cell proliferation; format: cell-based; conditions: for Abrogation of biguanide growth inhibition by (±)-14,15-EET: (±)-14,15-EET 1 µM, MTT at 24 hours
T47D cell line = assay: T47D cell growth; format: cell-based
CYP2J2 = target: T1, CYP2J2 (Homo sapiens, UniProt P51589); assay: CYP2J2 AA epoxygenase activity; format: biochemical; conditions: data not shown
T1 sequence (P51589 1-502): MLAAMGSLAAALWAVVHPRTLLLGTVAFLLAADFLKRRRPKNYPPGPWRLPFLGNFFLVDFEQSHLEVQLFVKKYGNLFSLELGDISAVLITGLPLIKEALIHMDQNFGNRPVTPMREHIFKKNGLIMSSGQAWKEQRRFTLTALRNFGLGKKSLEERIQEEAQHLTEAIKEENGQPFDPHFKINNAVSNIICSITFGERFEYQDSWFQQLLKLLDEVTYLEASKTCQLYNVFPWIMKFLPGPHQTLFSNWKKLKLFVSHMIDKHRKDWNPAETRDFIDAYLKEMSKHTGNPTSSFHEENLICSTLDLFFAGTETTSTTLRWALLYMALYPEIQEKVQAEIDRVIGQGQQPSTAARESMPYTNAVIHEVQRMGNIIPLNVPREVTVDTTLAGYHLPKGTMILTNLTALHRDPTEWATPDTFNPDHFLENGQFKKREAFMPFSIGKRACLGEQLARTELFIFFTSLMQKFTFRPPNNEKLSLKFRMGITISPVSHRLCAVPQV

MDA-MB-231 cell line = assay: MDA-MB-231 cell growth; format: cell-based
CYP3A4 = CYP3A4 (Homo sapiens, UniProt P08684); assay: Microsomal CYP3A4-mediated EET biosynthesis; format: biochemical; conditions: IC50, inhibition of CYP3A4-mediated synthesis of (±)-14,15-EET, 30 minutes exposure
MCF-7 cells [11] = assay: Cellular ATP by luminescent assay; format: cell-based; conditions: 6 hours, 10% serum
How it was run: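 Cells seeded in 96-well plates and exposed to vehicle or test compound. Lysis solution added with 5 min orbital shaking, then luciferase/luminescent substrate; 10 min in the dark before reading luminescence. ATP was quantified against a standard curve of known ATP concentrations.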

MCF-7 cells [12] = assay: Cellular EET levels by LC-ESI/MRM/MS; format: cell-based; conditions: 5 mM, 6 hours; P<0.05 for each regioisomer
[13] = test system: cytochrome P450 reductase (CPR); assay: Rate of reduction of cytochrome c by CPR; format: biochemical
How it was run: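 Run in a quartz cuvette with 1 mL 0.3 M potassium phosphate, pH 8.3, containing cytochrome c (62 μM) and NADPH (50 μM). Reaction started by adding CPR (final 0.2 mg/mL). Absorbance at 550 followed in real time.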

[14] = metformin 2.5 or 5 mM, over 5 hours

Sequence of CYP3A4 (P08684 whole entry): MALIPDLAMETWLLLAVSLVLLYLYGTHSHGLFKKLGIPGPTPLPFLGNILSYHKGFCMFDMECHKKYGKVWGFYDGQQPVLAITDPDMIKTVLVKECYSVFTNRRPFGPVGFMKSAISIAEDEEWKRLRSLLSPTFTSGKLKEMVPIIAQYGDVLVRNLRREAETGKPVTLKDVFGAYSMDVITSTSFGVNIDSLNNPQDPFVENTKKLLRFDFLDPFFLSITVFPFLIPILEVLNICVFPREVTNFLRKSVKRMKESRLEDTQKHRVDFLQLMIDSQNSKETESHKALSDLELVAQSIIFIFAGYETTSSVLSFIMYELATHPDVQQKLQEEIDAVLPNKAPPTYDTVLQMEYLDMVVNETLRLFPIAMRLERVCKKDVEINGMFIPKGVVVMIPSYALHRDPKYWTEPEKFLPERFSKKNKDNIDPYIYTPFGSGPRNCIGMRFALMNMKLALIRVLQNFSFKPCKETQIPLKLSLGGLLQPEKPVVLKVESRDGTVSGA

For CCCCCC1OC1C/C=C\C/C=C\C/C=C\CCCC(=O)O (racemic) [(±)-14,15-EET, (±)-14,15-(5Z,8Z,11Z)-EET, reference compound], the “Effect on pAMPKα (Thr172) phosphorylation” value (AMPKα (p-Thr172) [1]; 1 µM, 6 and 24 hours) was “suppression of pAMPKα phosphorylation”, the “Effect on ΔΨm alone (JC-1)” value (MCF-7 cells [2]; 1 µM, relative to control) was “increased mitochondrial cross membrane potential” and the “Rescue of HBB-reduced ΔΨm by pre-treatment” value (MCF-7 cells [2]; (±)-14,15-EET 1 µM, HBB 20 µM) was “partly rescued”. The “Rescue of HBB-reduced ΔΨm by pre-treatment” value (MDA-MB-231 cells; exogenous (±)-14,15-EET, HBB 20 µM) was “partly rescued” and the “Effect on AMPK phosphorylation” value (AMPKα (p-Thr172) [3]) was “no effect”.
For CCCCCC1OC1CCCCCCC/C=C\CCCC(=O)O (racemic) [(±)-14,15-EEZE], the “Effect on AMPKα activation” value (AMPKα (p-Thr172) [1]; associated with OCR suppression) was “early activation”, the “Effect on ECAR” value (MCF-7 cells [4]; 1.0 µM) was “suppressed” and the “Effect on OCR” value (MCF-7 cells [4]; 1.0 µM) was “suppressed”.
With NC(=O)c1ncn([C@@H]2O[C@H](CO)[C@@H](O)[C@H]2O)c1N [AICAR] the “Effect on ECAR” value (MCF-7 cells [4]; AICAR 100 µM) was “increased” and the “Effect on OCR” value (MCF-7 cells [4]; AICAR 100 µM) was “increased”.
For CCCCCCNC(=N)NC(=N)NCc1ccccc1 [HBB, N1-hexyl-N5-benzyl-biguanide], the “AMPKα activation in tumors” value [5] was “did activate AMPKα”, the “Intratumoral PKC-ζ/λ phospho-threonine 410/403 (RPPA)” value ([6]; HBB 4 mg/kg/day vs. PBS, P=0.000119) was “reduction of PKC-ζ/λ phospho-threonine 410/403” and the “Intratumoral mTOR (RPPA)” value ([6]; HBB 4 mg/kg/day vs. PBS, P=4.06×10^−6) was “reduction of mTOR”. The “AMPKα activation in tumors” value ([6]; in vivo) was “failed to activate AMPKα”, the “Effect on pAMPKα” value (AMPKα (p-Thr172) [1]; 20 µM) was “activated pAMPKα within 30 minutes” and the concentration at 1 h [7] was 530 nM. For the same compound, the “Effect on mTOR, S6 kinase and ERK” value ([8]; by 24 hours, presence or absence of serum) was “Significant inhibition”, the “Effect on p70 S6 kinase” value ([8]; independent of serum starvation) was “rapid and transient activation of p70 S6 kinase at 30 minutes” and the “Effect on Stat3 phosphorylation” value ([8]; presence of serum) was “inhibited Stat3 phosphorylation”. The “Effect on ΔΨm (JC-1)” value (MCF-7 cells [2]; 20 µM for 4 hours) was “rapid reduction of ΔΨm”, the “Effect on ΔΨm (TMRE, non-quenching conditions)” value (MCF-7 cells [2]; TMRE 500 nM) was “inhibit ΔΨm in a dose dependent fashion” and the “Potency of OCR inhibition compared to metformin” value (MCF-7 cells [4]) was > 250 fold. The “Effect on ECAR” value (MCF-7 cells [4]; HBB 20 and 40 µM) was “transient spike of ECAR, followed by inhibition without recovery”, the “Effect on OCR” value (MCF-7 cells [4]; HBB 20 and 40 µM) was “rapid, dose-dependent reduction of OCR within 15 minutes” and the “Abrogation of HBB growth inhibition by EETs” value [9] was “failed to counteract HBB inhibition”. The “Tumor size vs. vehicle” value ([10]; 4 mg/kg/day, Gompertzian fitting P=0.0354) was “smaller than the vehicle-treated from day 8 onward”, the “Hepatic or cardiac toxicities by post-mortem histopathology” value ([10]; 6 mg/kg ip 4 days per week) was “no HBB-related hepatic or cardiac toxicities” and the Tumor size ([10]; 6 mg/kg ip 4 days per week (24 mg/kg/week), P=0.039) was “reduced tumor size”. The “Tumor weights at the end point relative to vehicle” value ([10]; 6 mg/kg ip 4 days per week, P=0.034) was “half”, the “Minimal effective dose (MED)” value ([10]; ip daily beginning the day after tumor cell implantation) was 4 mg/kg and the “Abrogation of HBB growth inhibition by EET analog C22” value (MCF-7 cell line) was “partially abrogated HBB inhibition”. For the same compound, the “Abrogation of biguanide growth inhibition by (±)-14,15-EET” value (MCF-7 cell line) was “part of the inhibition”, the “Effect on ΔΨm (JC-1)” value (MDA-MB-231 cells; 20 µM for 4 hours) was “rapid reduction of ΔΨm” and the “Abrogation of HBB growth inhibition by (±)-14,15-EET” value (T47D cell line) was “abrogated most of the HBB inhibition”. The “Inhibition of AA epoxygenase activity of CYP2J2” value (CYP2J2; microsomal) was “did not inhibit”, the “Abrogation of HBB growth inhibition by EETs” value (MDA-MB-231 cell line) was “failed to counteract HBB inhibition” and the “Rescue from HBB inhibition by N-acetyl-cysteine (NAC)” value (MDA-MB-231 cell line) was “rescued by the antioxidant N-acetyl-cysteine (NAC)”. The IC50 (CYP3A4) was 9.5 µM and the “Reduction of ATP” value (MCF-7 cells [11]; HBB) was 30%.
For CCCCNC(=N)NC(=N)N [buformin], the “Abrogation of biguanide growth inhibition by (±)-14,15-EET” value (MCF-7 cell line) was “part of the inhibition”.
In the case of CN(C)C(=N)N=C(N)N [metformin], the “Intracellular EET levels” value (MCF-7 cells [12]) is reported as “reduced”, the “Effect on ECAR” value (MCF-7 cells [4]; [14]) is reported as “transient ECAR spike, followed by suppression of ECAR” and the “Effect on OCR” value (MCF-7 cells [4]; [14]) is reported as “marginal suppression of OCR”. For the same compound, the “Inhibition of transfer of electrons from CPR (rate of reduction of cytochrome c)” value [13] was “does not inhibit”, the “Abrogation of biguanide growth inhibition by (±)-14,15-EET” value (MCF-7 cell line) was “abrogated most of the growth inhibition” and the “Inhibition of AA epoxygenase activity of CYP2J2” value (CYP2J2; 0.75, […] or 3 mM) was “not inhibited”. The “Effect on cellular ATP” value (MCF-7 cells [11]; metformin, normalized to cell number) was “no effect”.
In the case of [H]/N=C(/N)N/C(=N/[H])NCCc1ccccc1 [phenformin], the “Abrogation of biguanide growth inhibition by (±)-14,15-EET” value (MCF-7 cell line) is reported as “part of the inhibition”.
